The record followed here is PMC8314423 (Journal of medicinal chemistry, 2018).

For experiment [1], the target named is SOS1-mediated nucleotide exchange on RAS (Homo sapiens, UniProt Q07889). In words: SOS1-mediated nucleotide exchange assay. It is filed as biochemical.
Experiment [2] relates to RAS-GTP levels in HeLa cells. As to the kind of experiment: RAS-GTP levels in HeLa cells. To be noted: 10 min treatment; for change in RAS-GTP levels: up to 30 μM. It is filed as cell-based. The method, boiled down: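 HeLa (WT KRAS) cells exposed to test compound for 10 min at concentrations up to 30 μM. RAS-GTP levels were measured together with the accompanying pERK1/2 T202/Y204 levels. EGF (50 ng/mL, 5 min) served as the positive control for pathway stimulation. Data are representative of two independent experiments.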

SOS1-mediated nucleotide exchange on RAS, sequence (Q07889 564-1049 limits assumed): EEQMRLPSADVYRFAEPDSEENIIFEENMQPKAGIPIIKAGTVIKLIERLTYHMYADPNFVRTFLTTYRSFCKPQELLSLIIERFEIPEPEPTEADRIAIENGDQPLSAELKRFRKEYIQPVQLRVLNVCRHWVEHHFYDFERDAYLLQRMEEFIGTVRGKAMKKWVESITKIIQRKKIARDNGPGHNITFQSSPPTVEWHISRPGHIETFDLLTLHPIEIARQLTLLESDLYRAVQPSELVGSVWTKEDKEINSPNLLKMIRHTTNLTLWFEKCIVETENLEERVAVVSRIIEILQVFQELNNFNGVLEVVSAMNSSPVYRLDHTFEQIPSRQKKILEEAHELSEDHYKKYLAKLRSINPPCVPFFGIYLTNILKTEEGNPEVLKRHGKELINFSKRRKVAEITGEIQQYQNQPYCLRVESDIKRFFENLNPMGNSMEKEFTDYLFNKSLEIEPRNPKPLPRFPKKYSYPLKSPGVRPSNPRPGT
SOS1-mediated nucleotide exchange on RAS, sequence (P01112 1-166 partner limits assumed): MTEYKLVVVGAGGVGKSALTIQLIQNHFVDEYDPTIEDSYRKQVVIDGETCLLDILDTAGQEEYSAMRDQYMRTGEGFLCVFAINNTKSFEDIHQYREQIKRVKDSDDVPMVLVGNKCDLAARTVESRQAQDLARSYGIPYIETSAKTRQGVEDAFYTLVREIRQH

As for `Cc1cc2ncn(Cc3ccc(F)c(Cl)c3)c2cc1C` [Compound 4, 1-(3-Chloro-4-fluorobenzyl)-5,6-dimethyl-1H-benzo[d]imidazole], the nucleotide exchange activation result in experiment [1] (in words) was “negligible nucleotide exchange activation”.
In experiment [1], `Cc1cc(Cn2c(N3CCNCC3)nc3ccc(Cl)cc32)cc(C)c1F` [Compound 29, 6-Chloro-1-(4-fluoro-3,5-dimethylbenzyl)-2-(piperazin-1-yl)-1H-benzo[d]imidazole] showed an EC50 of less than 1000 nM.
Consider `Cc1cc(Cn2c(N3CCNCC3)nc3c(N4CCN(C)CC4)cc(Cl)cc32)cc(C)c1F` [Compound 42, 6-Chloro-1-(4-fluoro-3,5-dimethylbenzyl)-4-(4-methylpiperazin-1-yl)-2-(piperazin-1-yl)-1H-benzo[d]imidazole], for which, in experiment [2], the “lowest concentration inducing small increases in RAS-GTP” value turned out to be 0.3 µM and the “change in RAS-GTP levels” value is listed as “substantial increases in RAS-GTP levels at 10–30 μM”.
For `Cc1cc(Cn2c(N3CCNCC3)nc3c(-c4cncnc4C)cc(Cl)cc32)cc(C)c1F` [Compound 55, 6-Chloro-1-(4-fluoro-3,5-dimethylbenzyl)-4-(4-methylpyrimidin-5-yl)-2-(piperazin-1-yl)-1H-benzo[d]imidazole], the “change in RAS-GTP levels” value in experiment [2] is “only modest increases in RAS-GTP levels”.
On the same count and under the same terms, the entry for `Cc1cc(Cn2c(N3CC4(CNC4)C3)nc3c(-c4cncnc4C)cc(Cl)cc32)cc(C)c1F` [Compound 60, 6-Chloro-1-(4-fluoro-3,5-dimethylbenzyl)-4-(4-methylpyrimidin-5-yl)-2-(2,6-diazaspiro[3.3]heptan-2-yl)-1H-benzo[d]imidazole] is “only modest increases in RAS-GTP levels”; for `Cc1ncncc1-c1cc(Cl)cc2c1nc(N1CC3(CNC3)C1)n2Cc1ccc(F)cc1` [Compound 61, 6-Chloro-1-(4-fluorobenzyl)-4-(4-methylpyrimidin-5-yl)-2-(2,6-diazaspiro[3.3]heptan-2-yl)-1H-benzo[d]imidazole] it is “only modest increases in RAS-GTP levels”.
With `Cc1cc(Cn2c(N3CC4(CNC4)C3)nc3c(N4CCN(C)CC4)cc(Cl)cc32)cc(C)c1F` [Compound 64, 6-Chloro-1-(4-fluoro-3,5-dimethylbenzyl)-4-(4-methylpiperazin-1-yl)-2-(2,6-diazaspiro[3.3]heptan-2-yl)-1H-benzo[d]imidazole], in experiment [2], the “lowest concentration inducing small increases in RAS-GTP” value turned out to be 0.3 µM and the “change in RAS-GTP levels” value is recorded as “substantial increases in RAS-GTP levels at 10–30 μM”.
